{"data": "Results collected from several papers", "medium": "plasma", "note": "Each line is one published result; the experiments were not run side by side."}
{"SMILES": "O=C(Nc1c(Cl)cncc1Cl)c1ccc(OC(F)F)c(OCC2CC2)c1", "test system": "human", "setting": "oral, 0.25 mg, single dose, fasted", "Cmax": "6.4 ng/mL"}
{"SMILES": "COc1ccc([C@@H]2CN(C(=O)[C@@H](O)CO)C[C@@]2(C)[C@@H](C)O)cc1OC1CN(c2ccc(C)cn2)C1", "test system": "human", "setting": "oral, 0.1 mg, single dose, healthy volunteers", "Cmax": "8.8 ng/mL"}
{"SMILES": "Cn1cc(-c2ccc(S(=O)(=O)[C@@H]3C[C@@H](C(=O)NC4(C#N)CC4)N(C(=O)C4(C(F)(F)F)CC4)C3)c(C(F)(F)F)c2)cn1", "test system": "human", "setting": "oral, 100 mg, single dose, fasted, healthy volunteers", "Cmax": "516 ng/mL"}
{"SMILES": "CNC(=O)c1cc(Oc2ccc(NC(=O)Nc3cc(C(C)(C)C)nn3-c3ccc4ncccc4c3)c(F)c2)ccn1", "test system": "human", "setting": "oral, 200 mg, multiple doses, twice daily", "Cmax": "377 ng/mL"}
{"SMILES": "CNCC[C@H](Oc1cccc2ccccc12)c1cccs1", "test system": "female human", "setting": "oral, 60 mg, multiple doses, once daily", "Cmax": "54 ng/mL"}
{"SMILES": "NS(=O)(=O)NCCNc1nonc1C(=NO)Nc1ccc(F)c(Br)c1", "test system": "human", "setting": "oral, 300 mg, multiple doses, twice daily, steady state, patients", "Cmax": "2480 nM"}
{"SMILES": "C[C@@]1(c2cc(NC(=O)c3ccc(C#N)cn3)ccc2F)C=CSC(N)=N1", "test system": "human", "setting": "oral, 150 mg, single dose", "Cmax": "906 ng/mL"}
{"SMILES": "CCCOc1ccc([C@H]2CNC(=O)N2c2ccc3[nH]cnc3c2)cc1", "test system": "human", "setting": "oral, 200 mg, single dose, fasted, healthy volunteers", "Cmax": "1200 ng/mL"}
{"SMILES": "CC(C)n1cc(C#N)c2cc(-n3cc(C(=O)O)cn3)ccc21", "test system": "human", "setting": "oral, 200 mg, single dose, fasted, healthy volunteers", "Cmax": "8770 ng/mL"}
{"SMILES": "CCc1nc2c(C)cc(N3CCN(CC(=O)N4CC(O)C4)CC3)cn2c1N(C)c1nc(-c2ccc(F)cc2)c(C#N)s1", "test system": "human", "setting": "intravenous, 0.1 mg, single dose, fasted, healthy volunteers", "Cmax": "9.37 ng/mL"}
{"SMILES": "CCn1c(=O)c(-c2cc(NC(=O)Nc3ccccc3)c(F)cc2Br)cc2cnc(NC)cc21", "test system": "human", "setting": "oral, 30 mg, single dose, patients", "Cmax": "133 ng/mL"}
{"SMILES": "Cn1c(=O)oc2ccc(-c3ccc(C[C@@H](C#N)NC(=O)[C@@H]4CNCCCO4)cc3)cc21", "test system": "male human", "setting": "oral, 5 mg, single dose, healthy volunteers", "Cmax": "50.7 nM"}
{"SMILES": "COc1cc2c(cc1OC)CN(CCc1ccc(NC(=O)c3cc(OC)c(OC)cc3NC(=O)c3cnc4ccccc4c3)cc1)CC2", "test system": "human", "setting": "intravenous, 1 mg/kg, patients", "Cmax": "2200 nM"}
{"SMILES": "COc1cc(C(=O)NC2CCN(C)CC2)c(F)cc1Nc1ncc(C(F)(F)F)c(Oc2cccc3c2C(=O)N(C)C3)n1", "test system": "human", "setting": "oral, 10 mg, single dose, patients", "Cmax": "44.8 nM"}
{"SMILES": "CO[C@H]1CC[C@H](N2C(=O)CNc3ncc(-c4ccc(C(C)(C)O)nc4)nc32)CC1", "test system": "human", "setting": "oral, 30 mg, patients", "Cmax": "188 ng/mL"}
{"SMILES": "C/C(=C\\c1csc(C)n1)[C@@H]1C[C@@H]2O[C@]2(C)CCC[C@H](C)[C@H](O)[C@@H](C)C(=O)C(C)(C)[C@@H](O)CC(=O)N1", "test system": "human", "setting": "intravenous, 15 mg/m², patients", "Cmax": "89.6 ng/mL"}
{"SMILES": "O=C(/C=C/c1cccc(S(=O)(=O)Nc2ccccc2)c1)NO", "test system": "human", "setting": "intravenous, 2000 mg/m², patients", "Cmax": "112000 ng/mL"}
{"SMILES": "CC[C@H](C)C(=O)O[C@H]1C[C@H](O)C=C2C=C[C@H](C)[C@H](CC[C@@H](O)C[C@@H](O)CC(=O)O)[C@H]21", "test system": "human", "setting": "oral, 20 mg", "Cmax": "11.4 ng/mL"}
{"SMILES": "Oc1cc(O)c2c(c1)O[C@@H](c1ccc(O)c(O)c1)[C@@H](O)C2", "test system": "human", "setting": "oral, 10 mg, single dose", "Cmax": "0.4 ng/mL"}
